A selection: hits, their analogues and other compounds. The true share with any hit is near 3%.
TRPC4 act: activators of mouse TRPC4 channel, primary screen, Fluo4 calcium, HEK293 TRPC4beta/mu-opioid cells; Short transient receptor potential channel 4 (Mus musculus), Q9QUQ5; Fluo4 calcium fluorescence; hits give high values; B-score at 10 µM; 0.49% of 310,000 active; AID 2237, 2010;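 active means B-score above 5 SD of library B-scores, and initial fluorescence ratio not above library mean plus 5 SD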;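 further: positive B-score marks a calcium rise read as TRPC4 activation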
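Assay system – TRPC4beta and mu-opioid receptor HEK293 stable cells · Measured by – Fluo4 fluorescence, kinetic · Schedule – dye loading 45 min room temperature, 110 s kinetic read · Read-out – B-scored integrated calcium fluorescence ratio · Controls – buffer and maximal DAMGO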
TRPC6 activator: mouse TRPC6 channel activators, primary screen, cell-based, HEK293, membrane potential dye. Short transient receptor potential channel 6 (Mus musculus), Q61143. HEK293-TRPC6 membrane potential dye fluorescence; hits give high values. B-score at 10 µM. 0.13% of 310,000 active. AID 2550, 2010;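 active means B-score of the integrated fluorescence ratio above library mean plus 3 SD, and starting fluorescence ratio within library mean plus 5 SD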;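 further: higher score means more depolarization so channel activation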
TRPC6 inh: mouse TRPC6 channel inhibitors, primary screen, cell-based, HEK293, membrane potential dye; AID 2553, 2010; Short transient receptor potential channel 6 (Mus musculus), Q61143; ACh-evoked depolarization; hits give low values; 1.1% of 310,000 active; B-score at 10 µM;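 active means B-score under library mean minus 3 SD, initial fluorescence not abnormally high, positive integrated signal ratio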;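 further: B-score derived from integrated fluorescence ratio over the kinetic read; more negative B-score means stronger inhibition of depolarization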
Kir21 inh: inhibitors of mouse Kir2.1 inward-rectifier potassium channel; HEK293-Kir2.1, FluxOR thallium flux fluorescence; hits give low values; 0.85% of 310,000 active; B-score at 10 µM; Inward rectifier potassium channel 2 (Mus musculus), P35561; AID 1672, 2009;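 active means fluorescence ratio B-score at or below minus 3 SD of library scores, with starting-brightness B-score within 2 SD, cut at about -4.2 in these data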;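 further: channel flux triggered by added potassium and thallium sulfate stimulus; B-score of peak minus minimum fluorescence over baseline after thallium stimulus; more negative B-score means stronger Kir2.1 block with less thallium influx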
TRPC4 block: inhibitors of mouse TRPC4 channel, primary screen, Fluo4 calcium, HEK293 TRPC4beta/mu-opioid cells; DAMGO-evoked Fluo4 calcium flux; hits give low values; B-score at 10 µM; AID 2247, 2010; 0.39% of 300,000 active; Short transient receptor potential channel 4 (Mus musculus), Q9QUQ5;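 active means B-score over 3 SD under the library average, no early fluorescence shift, positive overall ratio signal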
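Material: HEK293 cells with stable TRPC4beta plus mu-opioid receptor expression; probe or stimulus: DAMGO in two steps, submaximal then maximal; technique: Fluo4 calcium fluorescence by kinetic imaging, 5 s 1 Hz baseline; measure: integrated fluorescence ratio relative to baseline, converted to per-well B score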
TRPC4 PAM: positive allosteric modulators of TRPC4, primary screen, cell-based, mouse TRPC4beta, HEK293 mu-opioid, Fluo-4 calcium; Short transient receptor potential channel 4 (Mus musculus), Q9QUQ5; DAMGO EC20, Fluo-4 Ca2+ flux; hits give high values; B-score at 10 µM; 0.42% of 310,000 active; AID 2227, 2009;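 active means B-score of calcium response area above 5 SD of library B-scores, with initial fluorescence ratio within 5 SD of library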;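 further: B-score of integrated fluorescence ratio over time as area under calcium response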
* = called active by the depositor; i = inactive.

SMILES	TRPC4 act	TRPC6 activator	TRPC6 inh	Kir21 inh	TRPC4 block	TRPC4 PAM
CC1CCN(CCOc2ccc(OCc3ccccc3)cc2)CC1	i	i	i	-7.1*	i	i
COc1ccccc1NCCC(=O)OCC(=O)NC1CCCCCC1	i	i	i	-7.7*	i	i
O=C(O)c1cn(-c2ccccc2)nc1-c1cccnc1	i	i	i	-0.63	i	i
CC(C)(Sc1cc(C(C)(C)C)c(O)c(C(C)(C)C)c1)Sc1cc(C(C)(C)C)c(O)c(C(C)(C)C)c1	83*	i	i	-0.21	i	i
C=CCn1c(NC(C)c2cc(Cl)ccc2O)nc2ccccc21 (stereo unspecified)	i	i	i	-1.3	-6*	i
CC(C)(C)OC(=O)N[C@@H](Cc1ccccc1)c1nnc(S(=O)(=O)Cc2cccc(F)c2)o1	i	i	i	0.63	i	i
CC(C)(C)c1ccc(C(=O)NC(=S)NNC(=O)c2cccs2)cc1	339*	i	i	0.83	i	i
O=C(NCCCN1CCN(c2cccc(Cl)c2)CC1)C1CCC(=O)N1Cc1ccccc1Cl (stereo unspecified)	i	i	i	-0.37	-6*	i
CC(C)(C)NC(=S)NNC(=O)c1cccc(Br)c1	i	i	i	-0.61	i	i
Cc1c(N2C(=O)CSC2c2ccco2)c(=O)n(-c2ccccc2)n1C (stereo unspecified)	i	i	i	0.36	i	i
CC(C)C[C@H](N)c1nnc(S(=O)(=O)Cc2cccc(F)c2)o1	i	i	i	-7.9*	i	i
CSc1cccc(CN2CCC(Oc3cccc(C(=O)N4CCCC4)c3)CC2)c1	i	i	i	-4.8*	i	i
COc1cc(-c2n[nH]c(=S)n2C(C)c2ccccc2)cc(OC)c1OC (stereo unspecified)	i	i	i	-4.3*	i	i
CC(C)Cn1c(-c2csc(C(C)C)c2)n[nH]c1=S	i	i	i	0.7	i	13*
COc1ccc(C2C(C(N)=O)=C(C)Nc3nc(CCCO)nn32)cc1 (stereo unspecified)	i	i	i	-1.3	i	i
O=C(Cc1ccc(NS(=O)(=O)c2ccc(F)cc2)cc1)NCc1cccnc1	i	i	i	-1.3	i	i
Cc1cc(NC(=O)CCC(=O)N(Cc2ccco2)C2(C(=O)NC3CCCC3)CCC(C)CC2)no1 (stereo unspecified)	i	i	i	-1.3	i	i
COc1cc(O)c(C(CCN2CCCC(C)C2)c2ccc3c(c2)OCO3)c(OC)c1 (stereo unspecified)	i	i	i	-2.6	i	i
Cc1cccc(Cn2c(SCCN3CCCCC3)nc3c2c(=O)[nH]c(=O)n3C)c1	i	i	-5.7*	0.46	i	i
Cc1ccc(C)c(N2CCN(CCCNC(=O)Cn3cccc3C(=O)c3ccccc3)CC2)c1	i	i	i	-5.4*	i	i
CCCc1ccc2oc(C(=O)NCCN3CCCC(O)C3)c(C)c2c1 (stereo unspecified)	i	i	i	-2.8	i	i
CC(Oc1ccccc1)c1ccnn1S(=O)(=O)c1ccccc1 (stereo unspecified)	i	i	i	-8.6*	i	i
O=C(Cc1ccc(Cl)cc1)NCC(=O)N1CCCCCC1	i	i	i	-2.1	i	i
COc1ccc(OC)c(NC(=O)c2c3c(nc4ccccc24)CCC3)c1	i	i	i	-1.4	i	i
COc1ccc(C)cc1Nc1n[n+](-c2ccccc2)c(-c2c(Cl)cccc2Cl)s1	67*	i	-5.4*	-3.5	i	i
COC1(OC)N=C(N)C2(C#N)C(c3ccc(F)cc3)C12C#N (stereo unspecified)	i	i	i	1.2	i	i
Cc1ccc(/C=N\NC(=O)C2COc3cc4ccccc4cc3O2)o1 (stereo unspecified)	112*	i	i	0.11	i	i
